SIRT5 block: inhibitors of human sirtuin-5 desuccinylase | inhibition, % at 15 µM | Purified SirT5, succinyl-peptide AMC, trypsin-coupled fluorescence | AID 652115 | Q9NXA8 | 330,000 compounds, 1.1% hits; in the data active means inhibition above about 15%; inconclusive means no clear call, values can overlap the other calls
Target sequence (Q9NXA8 whole entry, looked up): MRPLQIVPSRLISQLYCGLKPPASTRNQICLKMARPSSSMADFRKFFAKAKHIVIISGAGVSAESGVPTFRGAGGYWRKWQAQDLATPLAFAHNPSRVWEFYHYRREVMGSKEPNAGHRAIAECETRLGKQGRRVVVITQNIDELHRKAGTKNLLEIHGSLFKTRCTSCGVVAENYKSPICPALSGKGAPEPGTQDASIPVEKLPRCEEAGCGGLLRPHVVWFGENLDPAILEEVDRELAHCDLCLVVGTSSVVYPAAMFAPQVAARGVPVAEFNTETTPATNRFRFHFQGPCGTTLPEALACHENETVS
E-sel inducer: induces E-selectin expression in human endothelial cells | P16581 | HUVEC E-selectin immunofluorescence imaging; normalized: neutral wells 0, TNF-alpha wells 100 | activation, % at 7.58 µM | 260,000 compounds, 0.37% hits;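 active means mean E-selectin-positive cell signal at least 10% of the positive control, reached in at least 60% of replicates, without over 20% cell loss; inconclusive means no rule given, readout overlaps actives, possibly toxicity-flagged; inactive means the rest, including those meeting only one limit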
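Read-out basis: % PE-positive cells; Test system: HUVEC primary endothelial cells; Technique: immunofluorescence imaging; Dosing: single-point compound dose.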
DENV2 CPE: DENV2-induced cell death inhibition; CPE inhibition, % at 9.99 µM; DENV2-infected cells, cytopathic effect rescue, plate reader; AID 651640; 350,000 compounds, 1.7% hits; in the data active means CPE inhibition above about 20%, passing the limit was not always enough; inconclusive means no clear call, values can overlap the other calls; tested in BHK-21 cells;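 further: 0% = median of neutral control wells and 100% = median of positive control wells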
Starred values were filed as active, the others as inactive; u = inconclusive; x = no result shown; ! = a repeat was not active. Rows were chosen to be rich in hits. Some 2.8% of all compounds tested hit in one or more screens of this group.

SMILES | SIRT5 block | E-sel inducer | DENV2 CPE
O=C(NC1CCCC1)[C@H]1[C@H](CO)[C@H]2Cn3c(ccc(C4=CCCC4)c3=O)[C@@H]1N2C(=O)c1ccccc1 | -11.9 | 0.4 | -5.5
C[C@@H]1CN([C@H](C)CO)C(=O)c2cc(NC(=O)Cc3ccccc3)ccc2O[C@@H]1CN(C)Cc1ccc(Oc2ccccc2)cc1 | 10.7 | 0.0 | 10.3
C[C@H]1CN([C@@H](C)CO)C(=O)c2cc(NC(=O)Cc3ccccc3)ccc2O[C@H]1CN(C)S(=O)(=O)c1ccc(Cl)cc1 | 9.7 | 23.7 | 4.7
Cc1noc(C)c1S(=O)(=O)Nc1ccc2c(c1)C(=O)N([C@H](C)CO)C[C@@H](C)[C@H](CN(C)Cc1ccc(C(=O)O)cc1)OCCCC[C@@H](C)O2 | -3.4 | 0.7 | 12.5
CC(NC(=O)CN1CCOCC1)c1ccccc1 (centres undefined) | 2.5 | x | 2.9
CCOC(=O)C(=C1Nc2ccccc2N1)n1c(-c2ccco2)nc2ccccc21 | 2.0 | 0.6 | -21.6
O=C(C1CCOCC1)N1CC2(C1)[C@H](c1ccccc1)[C@@H](CO)N2Cc1ccccc1F | x | 0.2 | 3.8
Cc1ccc(S(=O)(=O)Nc2ccc3c(c2)C(=O)N([C@H](C)CO)C[C@H](C)[C@H](CN(C)Cc2ccc(C(F)(F)F)cc2)OCCCC[C@H](C)O3)cc1 | 32.0* | x | -25.8
O=C(N/N=C/c1ccccn1)c1cc(-c2ccc(Br)s2)[nH]n1 | 18.3* | 0.3 | -2.6
COc1ccc(NC(=O)Nc2ccc3c(c2)C(=O)N([C@H](C)CO)C[C@H](C)[C@@H](CN(C)S(=O)(=O)c2ccc(OC)cc2)O3)cc1 | 1.2 | 0.8 | 26.4*!
O=C(Nc1ccccc1N1CCOCC1)c1cccc(S(=O)(=O)Nc2ccccc2F)c1 | -2.5 | x | 0.2
Cc1ccc(S(=O)(=O)NCC(c2ccco2)S(=O)(=O)c2ccccc2)cc1 (centres undefined) | -2.0 | x | -7.0
C[C@@H]1CN([C@H](C)CO)S(=O)(=O)c2ccc(/C=C/c3ccccc3)cc2O[C@H]1CN(C)Cc1ccccc1 | 23.3* | -0.4 | 4.2
Nc1nccnc1C(=O)OCC(=O)c1ccc[nH]1 | -8.7 | x | 33.1*
CN(C)C(=O)c1cccc(-c2ccc3c(c2)[C@H]2[C@H](CCN2C(=O)c2ccccc2)[C@@H](CO)N3C)c1 | 15.2* | -0.4 | -7.6
C[C@H]1CN([C@@H](C)CO)C(=O)c2c(c3ccccc3n2C)-c2ccccc2CO[C@H]1CN(C)Cc1ccc2c(c1)OCCN2C | 14.3 | -0.3 | -0.3
O=C(Nc1cc(F)ccc1F)N1CC(=O)N2[C@H](CO)[C@H](c3ccc(C#CC4CCCC4)cc3)[C@@H]2C1 | 4.5 | -0.6 | 5.1
C[C@@H]1CN([C@@H](C)CO)C(=O)c2cc(NS(=O)(=O)c3ccc(Cl)cc3)ccc2O[C@@H](C)CCCCO[C@@H]1CN(C)Cc1ccc(C(F)(F)F)cc1 | 18.2* | -0.1 | 7.5
COc1ccc(NC(=O)CN(C)C(=O)CC2CCCC2)cc1 | -4.3 | 0.1 | 20.2*
Cc1ccc(NC(=O)[C@H](NC(=O)[C@@H]2Cc3ccccc3CN2)c2ccccc2)cc1 | -1.6 | x | -7.2
Cc1ccc2c(c1)c1c3n2CCN(CC(N)=O)C3CCC1 (centres undefined) | -1.5 | x | -1.0
CCOc1ccc(NC(=O)Cn2c(=O)n(CC3CCCO3)c(=O)c3ccccc32)cc1 (centres undefined) | 15.4* | 0.1 | 1.6
CCN(c1ccccc1)S(=O)(=O)c1nnc(NC(=O)C(C)C)s1 | -1.6 | x | 17.9
O=C(C[C@H]1C=C[C@@H](NC(=O)Nc2ccccc2)[C@@H](CO)O1)NCc1cccc(F)c1 | -2.2 | -0.6 | -9.4
CCCC(=O)Nc1ccc2c(c1)C(=O)N(C)C[C@H](OC)[C@H](C)CN(C(=O)c1cnccn1)[C@H](C)CO2 | 2.4 | 0.0 | -1.1
SMILES | SIRT5 block | E-sel inducer | DENV2 CPE
CCOC(=O)CC1C(=O)NCCN1C(=O)c1ccc(C)cc1 (centres undefined) | -0.7 | 0.0 | -2.7
CNC[C@@H]1Oc2ccc(NS(=O)(=O)c3c(C)noc3C)cc2CC(=O)N([C@@H](C)CO)C[C@H]1C | -4.3 | 0.0 | 0.6
Cc1ccc(S(=O)(=O)N(C)C[C@H]2Oc3cc(C4=CCCC4)ccc3S(=O)(=O)N([C@@H](C)CO)C[C@H]2C)cc1 | 10.7 | 1.1 | -4.2
CCOC(=O)c1ccc(NC(=S)NN2CCN(C)CC2)cc1 | -2.7 | 2.8 | 6.1
CN(C)C(=O)c1ccc(-c2ccc([C@@H]3[C@@H](CO)N4CCCCN(S(C)(=O)=O)C[C@@H]34)cc2)cc1 | -1.2 | 0.4 | -6.7
N#Cc1c(Cl)cccc1N1CCSCC1 | -0.4 | -0.2 | 36.2*
Cc1ccccc1C(=O)NCC(=O)NNC(=O)CCN1CCN(c2ccccc2)CC1 | 0.7 | x | -6.2
CN(c1ccccc1)c1ncnc2c1ncn2C | 3.5 | x | 88.7*
